In ChEMBL document CHEMBL1132560, “N-Substituted 2-(2,6-dinitrophenylamino)propanamides: novel prodrugs that release a primary amine via nitroreduction and intramolecular cyclization” (J Med Chem, 1999):

What was measured:
CHO-AA8 = assay: Cytotoxicity on AA8 cell growth (reduce cell number by 50%).; assay type: functional, cell-based; settings: Cricetulus griseus
Procedure, shortened: (§1)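 Cells in αMEM with 5% FBS plus penicillin/streptomycin were seeded per well at 200 (AA8), 300 (UV4), 75 (EMT6) or 600 (SKOV3) cells and grown 24 h. Drugs came from DMSO stocks (final DMSO <1%), pH 7.4. Exposure was aerobic for 4 h, followed by washing, 4–5 days further growth and methylene blue staining. IC₅₀ was set as 50% growth inhibition relative to same-plate controls. Mean ± SEM of 3–5 experiments.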

EMT6 = assay: Cytotoxicity on EMT6 cell growth (reduce cell number by 50%).; assay type: functional, cell-based; settings: Mus musculus; procedure, shortened: as §1
SK-OV-3 = assay: Cytotoxicity on SKOV3 cell growth (reduce cell number by 50%).; assay type: functional, cell-based; settings: Homo sapiens; procedure, shortened: as §1
UV4 [1] = assay: Compound concentration to reduce plating efficiency of UV4 cells to 10% controls under aerobic conditions of 20% oxygen to that under […]; assay type: functional
Procedure, shortened: (§2)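 UV4 cells were grown to early plateau phase in spinner flasks and resuspended in fresh medium. Cells and drug in medium were pre-gassed for 1 h with 5% CO₂ in air (20% O₂) or in N₂. Cells at 10⁶/mL were then exposed for 1 h with continuous gassing and assayed clonogenically. C₁₀ is the concentration giving 10% surviving fraction; hypoxic selectivity is the ratio of aerobic to N₂ C₁₀. Mean ± SEM of 3 experiments.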

UV4 [2] = assay: Compound's concentration to reduce plating efficiency of UV4 cells to 10% controls under aerobic conditions of 20% oxygen; assay type: functional; procedure, shortened: as §2
UV4 [3] = assay: Cytotoxicity on UV4 cell growth (reduce cell number by 50%).; assay type: functional, cell-based; settings: Cricetulus griseus; procedure, shortened: as §1
[4] = 4-methoxyaniline yield was measured from 8 fold reduced forms of compound at pH 4
Procedure, shortened: (§3)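 Anaerobic aqueous solutions with 0.5 M 2-propanol were γ-irradiated to deliver a set number of molar equiv of reducing species (e⁻aq, (CH₃)₂C•OH), at room temperature. pH 7.4 runs used 0.01 M phosphate, pH 4.0 runs 0.01 M formate. […] Released 4-methoxyaniline was quantified by C-18 HPLC with diode-array detection.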

[5] = 4-methoxyaniline yield was measured from 4 fold reduced forms of compound at pH 4; procedure, shortened: as §3
[6] = 4-methoxyaniline yield was measured from 8 fold reduced forms of compound at pH 7.4; procedure, shortened: as §3
[7] = 4-methoxyaniline yield was measured from 4 fold reduced forms of compound at pH 7.4; procedure, shortened: as §3
[8] = 4-methoxyaniline yield was measured from 8 fold reduced forms of compound at 4; procedure, shortened: as §3
[9] = 4-methoxyaniline yield was measured from 4 fold reduced forms of compound at 4; procedure, shortened: as §3

COc1cc2cc(C(=O)N3CC(CCl)c4c3cc(NC(=O)C(C)Nc3c([N+](=O)[O-])cc(C(=O)NCCN(C)C)cc3[N+](=O)[O-])c3ccccc43)[nH]c2c(OC)c1OC (stereo unspecified)
IC50 (CHO-AA8): 95 nM | IC50 (EMT6): 41 nM | IC50 (SK-OV-3): 87 nM | C10 (UV4 [1]): 1.8 air/N2 | C10 (UV4 [2]): 490 nM | IC50 (UV4 [3]): 53 nM

COc1ccc(NC(=O)CN(C)c2c([N+](=O)[O-])cc(C(=O)NCCO)cc2[N+](=O)[O-])cc1
Release [4]: 100% | Release [5]: 80%

COc1ccc(NC(=O)CNc2c([N+](=O)[O-])cc(C(=O)NCCO)cc2[N+](=O)[O-])cc1
Release [4]: 83% | Release [6]: 69% | Release [7]: 69% | Release [5]: 83%

COc1cc2cc(C(=O)N3CC(CCl)c4c3cc(N)c3ccccc43)[nH]c2c(OC)c1OC (stereo unspecified)
IC50 (CHO-AA8): 0.46 nM | IC50 (EMT6): 0.27 nM | IC50 (SK-OV-3): 1 nM | C10 (UV4 [1]): 1.1 air/N2 | C10 (UV4 [2]): 3.4 nM | IC50 (UV4 [3]): 0.29 nM

COc1ccc(NC(=O)C(C)Nc2c([N+](=O)[O-])cc(C(=O)NCCO)cc2[N+](=O)[O-])cc1 (stereo unspecified)
Release [8]: 97% | Release [6]: 77% | Release [7]: 77% | Release [9]: 97%

COc1ccc(NC(=O)C(C)N(C)c2c([N+](=O)[O-])cc(C(=O)NCCO)cc2[N+](=O)[O-])cc1 (stereo unspecified)
Release [4]: 94% | Release [5]: 80%

COc1ccc(NC(=O)C(C)Nc2c([N+](=O)[O-])cc(C(=O)NCCN(C)C)cc2[N+](=O)[O-])cc1 (stereo unspecified)
Release [6]: 89% | Release [7]: 89%

COc1ccc(NC(=O)C(C)Nc2c([N+](=O)[O-])cc(C(=O)NCC(O)CO)cc2[N+](=O)[O-])cc1 (stereo unspecified)
Release [6]: 92% | Release [7]: 92%

COc1ccc(NC(=O)C(C)(C)Nc2c([N+](=O)[O-])cc(C(=O)NCCO)cc2[N+](=O)[O-])cc1
Release [6]: 90% | Release [7]: 90%

CC(Nc1c([N+](=O)[O-])cc(C(=O)NCCN(C)C)cc1[N+](=O)[O-])C(=O)Nc1ccc(N(CCCl)CCCl)cc1 (stereo unspecified)
IC50 (CHO-AA8): 10500 nM | IC50 (EMT6): 1300 nM | IC50 (SK-OV-3): 1300 nM | C10 (UV4 [1]): 1.3 air/N2 | C10 (UV4 [2]): 2100 nM | IC50 (UV4 [3]): 3000 nM
